A selection: hits, their analogues and other compounds. The true share with any hit is near 5.1%.
STAT3 inh-1 = STAT3 signaling inhibition | U3A cells, IL-6 STAT3-luciferase reporter, luminescence; host cell line lacks STAT1 | inhibition, % at 5.5 µM | 190,000 tested, 0.89% active;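 active = inhibition above the mean inhibition across all screened compounds plus 3 SD, cut at about 44% in these data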;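 note: 0% = DMSO only wells and 100% = 100 µM nifuroxazide control wells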
STAT1 blocker = STAT1 signaling inhibition | AID 920 | NIH 3T3 STAT1-luciferase reporter, IFN-gamma, luminescence | inhibition, % at 5.5 µM | 200,000 tested, 0.35% active;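 active = inhibition above a set limit, the mean inhibition across all tested compounds plus 3 SD, cut at about 34% in these data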;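 note: 0% = IFN-gamma with DMSO and 100% = IFN-gamma with 300 µM nifuroxazide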
STAT1 activator = increases IFN-gamma driven STAT1 reporter signal; activation (% of control), % at 5.5 µM; AID 932; 200,000 tested, 2.6% active; NIH 3T3 STAT1-luciferase reporter, luminescence; 100% = IFN-gamma alone, no compound;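 active = activation above the screen-wide mean activation plus 3 SD, cut at about 130% in these data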;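 note: raw ratio to IFN-gamma control signal so 100% means no change and 0% no light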
STAT3 activator = STAT3 signaling activation; U3A cells, IL-6 STAT3-luciferase reporter, luminescence; 100% = signal with IL-6 EC80 alone; activation (% of control), % at 5.6 µM; 190,000 tested, 0.91% active; AID 871;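 active = activation above the screen-wide mean of compound activation plus 3 SD, cut at about 130% in these data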;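 note: 0% = background luminescence of wells with medium and substrate only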
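Material: STAT1-lacking human U3A cells, STAT3 luciferase reporter | Benchmarks: IL-6-only wells as 100% reference | Probe or stimulus: IL-6 (33 ng/mL) | Timing: Compound 1 h, then IL-6 6 h at 37 °C | Detection: Luminescence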
APP 5'UTR act = APP 5'UTR luciferase reporter activation; AID 1276; activation, % at 2 µM; 190,000 tested, 1% active; SH-SY5Y APP 5'UTR luciferase reporter, luminescence; zero percent = DMSO vehicle wells;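 active = activation above a set limit, based on mean plus 3 SD of controls, cut at about 140% in these data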
NF-kB expr up = NF-kB expression increase, human neuronal cells; fold change at 12.5 µM; 190,000 tested, 1.6% active; NF-kB reporter expression; active compounds read high; in the data active = fold change above about 3.3
STAT3 inh-2 = confirmation of STAT3 signaling inhibitors. U3A cells, IL-6 STAT3 luciferase reporter, luminescence; cell line lacks STAT1. 1,200 tested, 45% active. shares compounds with STAT3 inh-1. AID 1265. inhibition, % at 5.7 µM;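 active = inhibition above the hit cutoff computed for the primary STAT3 screen, cut at about 44% in these data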;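 note: 0% = IL-6 plus DMSO and 100% = IL-6 plus nifuroxazide control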
NFkB inh 2 = NF-kappaB inhibition in STAT3 inhibitor counter-screen; shares compounds with STAT3 inh-1; HEK293T NF-kB luciferase reporter, TNF-alpha induced; inhibition, % at 5.7 µM; 1,200 tested, 36% active; AID 1308;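 active = inhibition above the mean of solvent-only control wells plus 3 SD, cutoff set per campaign, cut at about 13% in these data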;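 note: 0% = TNF-alpha with DMSO and 100% = TNF-alpha with MG high control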
STAT1 inh STAT3c = STAT1 inhibition in STAT3 inhibitor counter-screen | 1,200 tested, 27% active | shares compounds with STAT3 inh-1 | inhibition, % at 5.7 µM | AID 1317 | NIH 3T3 STAT1-luciferase reporter, IFN-gamma induced, luminescence;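 active = inhibition above the mean plus 3 SD of solvent-only control wells, limit set per screening run, cut at about 16% in these data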;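 note: 0% = DMSO with IFN-gamma and 100% = nifuroxazide control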
Active calls of the source: *.

What do the screens show for `c1ccc(-n2ncc3c(NCc4cccs4)ncnc32)cc1`?
STAT3 inh-1: 13; STAT1 blocker: -39; STAT1 activator: 138*; STAT3 activator: 94; APP 5'UTR act: 95; NF-kB expr up: 2.2

What do the screens show for `CNc1nc2c(c(=O)n(C)c(=O)n2C)n1Cc1ccccc1`?
STAT3 inh-1: 55*; STAT1 blocker: 16; STAT1 activator: 85; STAT3 activator: 59; APP 5'UTR act: 3; NF-kB expr up: 0.82; STAT3 inh-2: 34; NFkB inh 2: 13*; STAT1 inh STAT3c: 18*

How did Cc1cccc2cc(-c3ccccc3)c(-c3ccccc3)c[n+]12 do in these assays?
STAT3 inh-1: 46*; STAT1 blocker: 26; STAT1 activator: 77; STAT3 activator: 64; APP 5'UTR act: 0; NF-kB expr up: 0.61; STAT3 inh-2: 19; NFkB inh 2: -10; STAT1 inh STAT3c: 1

How did CCc1ccc(C2C(C(=O)O)c3ccccc3C(=O)N2C)cc1 (stereo not drawn) do in these assays?
STAT3 inh-1: -4; STAT1 blocker: 4; STAT1 activator: 98; STAT3 activator: 104; NF-kB expr up: 1.3

What do the screens show for `CCCCc1ccc(-c2csc(/C(C#N)=C/c3ccc(C)o3)n2)cc1`?
STAT3 inh-1: 10; STAT1 blocker: 1; STAT1 activator: 99; STAT3 activator: 98; APP 5'UTR act: 2; NF-kB expr up: 1.5

What do the screens show for `COc1ccc(NC(=O)CN2CCC(C(N)=O)(N3CCCCC3)CC2)c(OC)c1`?
STAT3 inh-1: 6; STAT1 blocker: -1; STAT1 activator: 97; STAT3 activator: 99; APP 5'UTR act: 9; NF-kB expr up: 0.97

Results for COCC(C)n1c(C)cc(C(=O)CSc2nc3ccccc3c(=O)[nH]2)c1C (stereo not drawn) ?
STAT3 inh-1: 29; STAT1 blocker: 16; STAT1 activator: 85; STAT3 activator: 80; APP 5'UTR act: 0; NF-kB expr up: 0.98

Results for CCOc1ccc(-n2c(-c3ccccc3)c[n+]3c2CCCCC3)cc1 ?
STAT3 inh-1: 74*; STAT1 blocker: 29; STAT1 activator: 74; STAT3 activator: 37; APP 5'UTR act: 12; NF-kB expr up: 0.52; STAT3 inh-2: 76*; NFkB inh 2: 2; STAT1 inh STAT3c: 24*

What do the screens show for `CN(C(=O)COc1ccc(Cl)cc1)c1nnc(C23CC4CC(CC(C4)C2)C3)s1`?
STAT1 blocker: -5; STAT1 activator: 103; APP 5'UTR act: 4; NF-kB expr up: 1.2

What do the screens show for `COc1ccc(CCNC(=O)CCCn2nc(C)c([N+](=O)[O-])c2C)cc1OC`?
STAT3 inh-1: -4; STAT1 blocker: 1; STAT1 activator: 99; STAT3 activator: 105; APP 5'UTR act: -4; NF-kB expr up: 1.1

How did Cc1nn(C)c(Cl)c1NC(=O)OCc1ccc(Cl)cc1Cl do in these assays?
STAT3 inh-1: 51*; STAT1 blocker: 21; STAT1 activator: 81; STAT3 activator: 64; APP 5'UTR act: -11; NF-kB expr up: 0.67; STAT3 inh-2: 36; NFkB inh 2: 8; STAT1 inh STAT3c: 5

What do the screens show for `O=C(c1cccs1)c1ccc(-c2cccs2)s1`?
STAT3 inh-1: 61*; STAT1 blocker: 25; STAT1 activator: 77; STAT3 activator: 54; APP 5'UTR act: 158*; NF-kB expr up: 5.3*; STAT3 inh-2: 21; NFkB inh 2: -8; STAT1 inh STAT3c: -77

What do the screens show for `N/C(=N\OC(=O)Cc1ccccc1)c1cccnc1`?
STAT3 inh-1: 16; STAT1 blocker: -5; STAT1 activator: 104; STAT3 activator: 92; APP 5'UTR act: 5; NF-kB expr up: 1.6

How did COc1ccc2nc(NC(=O)c3ccoc3C)sc2c1 do in these assays?
STAT3 inh-1: 63*; STAT1 blocker: -3; STAT1 activator: 102; STAT3 activator: 50; APP 5'UTR act: 142*; NF-kB expr up: 11*; STAT3 inh-2: 28; NFkB inh 2: -16; STAT1 inh STAT3c: -104

What do the screens show for `Cc1cc(C(=O)Nc2ccccc2C(=O)O)ccc1NC(=O)COc1cccc([N+](=O)[O-])c1`?
STAT3 inh-1: 11; STAT1 blocker: -2; STAT1 activator: 99; STAT3 activator: 94; APP 5'UTR act: 16; NF-kB expr up: 0.97

What do the screens show for `CCOc1ccc(NC(=O)CN(C)CC(=O)Nc2ccccc2SC)cc1OCC`?
STAT3 inh-1: -14; STAT1 blocker: -9; STAT1 activator: 108; STAT3 activator: 112; APP 5'UTR act: -12; NF-kB expr up: 1.2

How did Cc1ccc(NC(=O)c2ccc(CSc3nccc(C)n3)cc2)cc1 do in these assays?
STAT3 inh-1: 4; STAT1 blocker: 1; STAT1 activator: 99; STAT3 activator: 101; APP 5'UTR act: 19; NF-kB expr up: 1

What do the screens show for `O=C(/C=C/Nc1cccc(O)c1)c1ccccc1`?
STAT3 inh-1: 86*; STAT1 blocker: 7; STAT1 activator: 95; STAT3 activator: 32; APP 5'UTR act: 184*; NF-kB expr up: 6.3*; STAT3 inh-2: 65*; NFkB inh 2: -3; STAT1 inh STAT3c: 2

How did Clc1ccc(-c2nnc(NC3=NCCCCC3)o2)cc1 do in these assays?
STAT3 inh-1: 80*; STAT1 blocker: 26; STAT1 activator: 77; STAT3 activator: 32; APP 5'UTR act: 152*; NF-kB expr up: 1.7; STAT3 inh-2: 48*; NFkB inh 2: 19*; STAT1 inh STAT3c: -48

Results for NNC(=O)c1cccc(COc2ccc(Br)cc2)c1 ?
STAT3 inh-1: 79*; STAT1 blocker: 32; STAT1 activator: 71; STAT3 activator: 31; APP 5'UTR act: 105; NF-kB expr up: 1.9; STAT3 inh-2: 71*; NFkB inh 2: 33*; STAT1 inh STAT3c: 31*

What do the screens show for `COc1ccc(O)c(C(=O)CC(=O)c2ccccc2)c1`?
STAT3 inh-1: 70*; STAT1 blocker: -34; STAT1 activator: 132*; STAT3 activator: 42; APP 5'UTR act: 134; NF-kB expr up: 3.4*; STAT3 inh-2: 15; NFkB inh 2: -25; STAT1 inh STAT3c: -101

What do the screens show for `CC(C)OCCCNc1ncnc2c1[nH]c1ccccc12`?
STAT3 inh-1: 66*; STAT1 blocker: 29; STAT1 activator: 73; STAT3 activator: 45; APP 5'UTR act: -1; NF-kB expr up: 0.54; STAT3 inh-2: 62*; NFkB inh 2: 18*; STAT1 inh STAT3c: 32*

Compound activity from PubChem BioAssay.
